Results taken from ChEMBL document CHEMBL1137938, “Affinity and intrinsic efficacy (IE) of 5'-carbamoyl adenosine analogues for the A1 adenosine receptor--efforts towards the discovery of a chronic ventricular rate control agent for the treatment of atrial fibrillation (AF)” (Bioorg Med Chem Lett, 2004).

What was measured:
[1] = test system: Adenosine receptor A1 (Mesocricetus auratus); test: Stimulation of binding of [35S]GTP uM)
Cavia porcellus [2] = species on record: Cavia porcellus; test: Agonist-induced SH prolongation in guinea pig isolated heart was determined; Inactive; format: functional
Cavia porcellus [3] = species on record: Cavia porcellus; test: Agonist-induced SH prolongation in guinea pig isolated heart was determined; 3-5 uM (Partial agonist); format: functional
[4] = Compound remaining after incubation with 2 mg/mL of human liver microsomes at 37 degrees C for 30 min in a pH 7.4, 0.05 M phosphate buffer; format: ADME, Microsome
In short: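 Incubation with human liver microsomes at 2 mg/mL, 37 C, 30 min, in 0.05 M phosphate buffer pH 7.4 containing 5 mM MgCl2 and 2 mM NADPH; percentage of parent compound remaining recorded.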

[5] = Amount of tecadenoson present after 30 min in the liver S-9 assay as determined by mass specanalysis; format: ADME, tissue-based; conditions: human, 0.5 h
Cavia porcellus [6] = species on record: Cavia porcellus; test: Agonist-induced SH prolongation in guinea pig isolated heart was determined; 0.5-0.51 uM (Partial agonist); format: functional
[7] = Amount of tecadenoson present after 30 min in the liver S-9 assay as determined by mass specanalysis; -0.5 to 1; format: ADME, tissue-based; conditions: human, 0.5 h
Cavia porcellus [8] = species on record: Cavia porcellus; test: Agonist-induced SH prolongation in guinea pig isolated heart was determined; 3-5 uM (Full agonist); format: functional
[9] = Concentration in rat plasma after 5 mg/kg oral gavage for 8 hours; format: ADME, organism-based; parameters: dose 5 mg/kg, route oral
In short: (§1)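 Rats dosed by oral gavage with parent at 5 mg/kg, or with bis-acetate prodrug at molar equivalents. Parent concentration in plasma followed over time. Cmax and AUC taken from the plasma profile. Oral bioavailability derived from AUC measurements.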

[10] = Maximum concentration in rat plasma after 5 mg/kg oral gavage; format: ADME, organism-based; parameters: dose 5 mg/kg, route oral
In short: as §1

Cavia porcellus [11] = species on record: Cavia porcellus; test: Agonist-induced SH prolongation in guinea pig isolated heart was determined; format: functional
[12] = Plasma half life in rat after 5 mg/kg oral gavage; 6-8 hours; format: ADME, organism-based; parameters: dose 5 mg/kg, route oral
[13] = Bioavailability in rat after 5 mg/kg oral gavage; format: ADME, organism-based; conditions: in vivo, read-out: Bioavailabiility
In short: as §1

[14] = Amount of tecadenoson present after 30 min in the liver S-9 assay as determined by mass specanalysis; trace; format: ADME, tissue-based; conditions: human, 0.5 h
[15] = Amount of tecadenoson present after 30 min in the liver S-9 assay as determined by mass specanalysis; 1-2; format: ADME, tissue-based; conditions: human, 0.5 h
Cavia porcellus [16] = species on record: Cavia porcellus; test: Agonist-induced SH prolongation in guinea pig isolated heart was determined; 0.5-1 uM (Partial agonist); format: functional, organism-based

CCNC(=O)OC[C@H]1OC(n2cnc3c(N[C@@H]4CCOC4)ncnc32)[C@H](O)[C@@H]1O (stereo not given in full)
[35S]GTPγS binding stimulation (% of CPA) [1]: 80%

CCCCNC(=S)OC[C@H]1OC(n2cnc3c(N[C@@H]4CCOC4)ncnc32)[C@H](O)[C@@H]1O (stereo not given in full)
[35S]GTPγS binding stimulation (% of CPA) [1]: 70% | EC50 (Cavia porcellus [2]): Not Active

O=C(NC1CCCC1)OC[C@H]1OC(n2cnc3c(N[C@@H]4CCOC4)nc(Cl)nc32)[C@H](O)[C@@H]1O (stereo not given in full)
[35S]GTPγS binding stimulation (% of CPA) [1]: 69% | EC50 (Cavia porcellus [3]): 5 µM

CCNC(=S)OC[C@H]1OC(n2cnc3c(N[C@@H]4CCOC4)nc(Cl)nc32)[C@H](O)[C@@H]1O (stereo not given in full)
[35S]GTPγS binding stimulation (% of CPA) [1]: 84% | remaining at 0.5 h [4]: 41% | Activity [5]: 0% | EC50 (Cavia porcellus [6]): 0.51 µM

CNC(=S)OC[C@H]1OC(n2cnc3c(N[C@@H]4CCOC4)ncnc32)[C@H](O)[C@@H]1O (stereo not given in full)
[35S]GTPγS binding stimulation (% of CPA) [1]: 77% | remaining at 0.5 h [4]: 99% | Activity [7]: 1% | EC50 (Cavia porcellus [6]): 0.51 µM

OC[C@H]1O[C@@H](n2cnc3c(N[C@@H]4CCOC4)ncnc32)[C@H](O)[C@@H]1O [TECADENOSON]
EC50 (Cavia porcellus [3]): < 0.5 µM

CC(C)NC(=S)OC[C@H]1OC(n2cnc3c(N[C@@H]4CCOC4)ncnc32)[C@H](O)[C@@H]1O (stereo not given in full)
[35S]GTPγS binding stimulation (% of CPA) [1]: 84%

CNC(=S)OC[C@H]1OC(n2cnc3c(N[C@@H]4CCOC4)nc(Cl)nc32)[C@H](O)[C@@H]1O (stereo not given in full)
[35S]GTPγS binding stimulation (% of CPA) [1]: 77% | remaining at 0.5 h [4]: 62% | Activity [5]: 0% | EC50 (Cavia porcellus [6]): 0.51 µM

O[C@@H]1[C@@H](COC(=S)NCc2ccccc2)OC(n2cnc3c(N[C@@H]4CCOC4)ncnc32)[C@@H]1O (stereo not given in full)
[35S]GTPγS binding stimulation (% of CPA) [1]: 93%

CCNC(=S)OC[C@H]1OC(n2cnc3c(N[C@@H]4CCOC4)ncnc32)[C@H](O)[C@@H]1O (stereo not given in full)
[35S]GTPγS binding stimulation (% of CPA) [1]: 77% | EC50 (Cavia porcellus [8]): 5 µM

CNC(=O)OC[C@H]1OC(n2cnc3c(N[C@@H]4CCOC4)ncnc32)[C@H](OC(C)=O)[C@@H]1OC(C)=O (stereo not given in full)
AUC at 8 h [9]: 1340 ng·h/mL | Cmax [10]: 647 ng/mL

C=CCNC(=S)OC[C@H]1OC(n2cnc3c(N[C@@H]4CCOC4)ncnc32)[C@H](O)[C@@H]1O (stereo not given in full)
[35S]GTPγS binding stimulation (% of CPA) [1]: 78%

CCCCNC(=O)OC[C@H]1OC(n2cnc3c(N[C@@H]4CCOC4)ncnc32)[C@H](O)[C@@H]1O (stereo not given in full)
[35S]GTPγS binding stimulation (% of CPA) [1]: 49% | EC50 (Cavia porcellus [11]): > 5 µM

O[C@@H]1[C@@H](COC(=S)NC2CCCCC2)OC(n2cnc3c(N[C@@H]4CCOC4)ncnc32)[C@@H]1O (stereo not given in full)
[35S]GTPγS binding stimulation (% of CPA) [1]: 82%

O[C@@H]1[C@@H](COC(=S)NC2CCCC2)OC(n2cnc3c(N[C@@H]4CCOC4)ncnc32)[C@@H]1O (stereo not given in full)
[35S]GTPγS binding stimulation (% of CPA) [1]: 95% | EC50 (Cavia porcellus [8]): 5 µM

O[C@@H]1[C@@H](COC(=S)NC2CC2)OC(n2cnc3c(N[C@@H]4CCOC4)ncnc32)[C@@H]1O (stereo not given in full)
[35S]GTPγS binding stimulation (% of CPA) [1]: 82%

CNC(=O)OC[C@H]1OC(n2cnc3c(N[C@@H]4CCOC4)ncnc32)[C@H](O)[C@@H]1O (stereo not given in full)
remaining at 0.5 h [4]: ~100% | AUC at 8 h [9]: 698 ng·h/mL | Cmax [10]: 305 ng/mL | half-life [12]: 8 h | bioavailability [13]: 9% | Activity [14]: Partially active | EC50 (Cavia porcellus [3]): 5 µM

CN(C)C(=O)OC[C@H]1OC(n2cnc3c(N[C@@H]4CCOC4)ncnc32)[C@H](O)[C@@H]1O (stereo not given in full)
[35S]GTPγS binding stimulation (% of CPA) [1]: 87%

C=CCNC(=O)OC[C@H]1OC(n2cnc3c(N[C@@H]4CCOC4)ncnc32)[C@H](O)[C@@H]1O (stereo not given in full)
[35S]GTPγS binding stimulation (% of CPA) [1]: 48%

O=C(NC1CCCC1)OC[C@H]1OC(n2cnc3c(N[C@@H]4CCOC4)ncnc32)[C@H](O)[C@@H]1O (stereo not given in full)
EC50 (Cavia porcellus [3]): 5 µM

CCCNC(=S)OC[C@H]1OC(n2cnc3c(N[C@@H]4CCOC4)ncnc32)[C@H](O)[C@@H]1O (stereo not given in full)
[35S]GTPγS binding stimulation (% of CPA) [1]: 89% | remaining at 0.5 h [4]: 98% | Activity [15]: 2% | EC50 (Cavia porcellus [16]): 1 µM

CNC(=O)OC[C@H]1OC(n2cnc3c(N[C@@H]4CCOC4)nc(Cl)nc32)[C@H](O)[C@@H]1O (stereo not given in full)
[35S]GTPγS binding stimulation (% of CPA) [1]: 77% | EC50 (Cavia porcellus [3]): 5 µM

CN(C)C(=S)OC[C@H]1OC(n2cnc3c(N[C@@H]4CCOC4)ncnc32)[C@H](O)[C@@H]1O (stereo not given in full)
[35S]GTPγS binding stimulation (% of CPA) [1]: 85%

O[C@@H]1[C@@H](COC(=S)NC2CCC2)OC(n2cnc3c(N[C@@H]4CCOC4)ncnc32)[C@@H]1O (stereo not given in full)
[35S]GTPγS binding stimulation (% of CPA) [1]: 79%

O=C(NC1CCCCC1)OC[C@H]1OC(n2cnc3c(N[C@@H]4CCOC4)ncnc32)[C@H](O)[C@@H]1O (stereo not given in full)
[35S]GTPγS binding stimulation (% of CPA) [1]: 80%

CC(C)NC(=O)OC[C@H]1OC(n2cnc3c(N[C@@H]4CCOC4)ncnc32)[C@H](O)[C@@H]1O (stereo not given in full)
[35S]GTPγS binding stimulation (% of CPA) [1]: 91%

CCCNC(=O)OC[C@H]1OC(n2cnc3c(N[C@@H]4CCOC4)ncnc32)[C@H](O)[C@@H]1O (stereo not given in full)
[35S]GTPγS binding stimulation (% of CPA) [1]: 73%

O=C(NCc1ccccc1)OC[C@H]1OC(n2cnc3c(N[C@@H]4CCOC4)ncnc32)[C@H](O)[C@@H]1O (stereo not given in full)
[35S]GTPγS binding stimulation (% of CPA) [1]: 44%

O=C(NC1CCC1)OC[C@H]1OC(n2cnc3c(N[C@@H]4CCOC4)ncnc32)[C@H](O)[C@@H]1O (stereo not given in full)
[35S]GTPγS binding stimulation (% of CPA) [1]: 67%

O=C(NC1CC1)OC[C@H]1OC(n2cnc3c(N[C@@H]4CCOC4)ncnc32)[C@H](O)[C@@H]1O (stereo not given in full)
[35S]GTPγS binding stimulation (% of CPA) [1]: 82%
